Test results published in ChEMBL document CHEMBL1135489, “Structurally simple trichostatin A-like straight chain hydroxamates as potent histone deacetylase inhibitors” (J Med Chem, 2002).

What was measured:
A549 = assay: Inhibitory concentration required to reduce A549 tumor cell growth by 50% in MTT assay; format: functional, cell-based; conditions: Homo sapiens
Method in brief: (§1)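 Compound dilution series added to plated cells, 72 h at 37 °C, 5% CO2. MTT then added at 0.5 mg/mL final for 4 h. Solubilization buffer (50% DMF, 20% SDS, pH 4.7) added, incubated overnight, read at 570 with 630 reference. OD converted to cell number from each line's standard growth curve.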

DU-145 = assay: Inhibitory concentration required to reduce DU145 tumor cell growth by 50% in MTT assay; format: functional, cell-based; conditions: Homo sapiens; method in brief: as §1
NCI-H446 = assay: Inhibitory concentration required to reduce H446 tumor cell growth by 50% in MTT assay; format: functional, cell-based; conditions: Homo sapiens; method in brief: as §1
HCT-116 = assay: Inhibitory concentration required to reduce HCT 116 tumor cell growth by 50% in MTT assay; format: functional, cell-based; conditions: Homo sapiens; method in brief: as §1
HMEC = assay: Inhibitory concentration required to reduce normal human epithelial cell line (HMEC), growth by 50% in MTT assay; format: functional, cell-based; method in brief: as §1
MCF7 = assay: Inhibitory concentration required to reduce MCF-7 tumor cell growth by 50% in MTT assay; format: functional, cell-based; conditions: Homo sapiens; method in brief: as §1
MDA-MB-231 = assay: Inhibitory concentration required to reduce MDAmb 231 tumor cell growth by 50% in MTT assay; format: functional, cell-based; conditions: Homo sapiens; method in brief: as §1
SW48 = assay: Inhibitory concentration required to reduce SW48 tumor cell growth by 50% in MTT assay; format: functional, cell-based; conditions: Homo sapiens; method in brief: as §1
T-24 = assay: Inhibitory concentration required to reduce T24 tumor cell growth by 50% in MTT assay; format: functional, cell-based; conditions: Homo sapiens; method in brief: as §1
Histone deacetylase 1 = Histone deacetylase 1 (Homo sapiens, UniProt Q13547); assay: Inhibition against partially purified human histone deacetylase 1 (HDAC-1)
Sequence of Histone deacetylase 1 (Q13547 whole entry): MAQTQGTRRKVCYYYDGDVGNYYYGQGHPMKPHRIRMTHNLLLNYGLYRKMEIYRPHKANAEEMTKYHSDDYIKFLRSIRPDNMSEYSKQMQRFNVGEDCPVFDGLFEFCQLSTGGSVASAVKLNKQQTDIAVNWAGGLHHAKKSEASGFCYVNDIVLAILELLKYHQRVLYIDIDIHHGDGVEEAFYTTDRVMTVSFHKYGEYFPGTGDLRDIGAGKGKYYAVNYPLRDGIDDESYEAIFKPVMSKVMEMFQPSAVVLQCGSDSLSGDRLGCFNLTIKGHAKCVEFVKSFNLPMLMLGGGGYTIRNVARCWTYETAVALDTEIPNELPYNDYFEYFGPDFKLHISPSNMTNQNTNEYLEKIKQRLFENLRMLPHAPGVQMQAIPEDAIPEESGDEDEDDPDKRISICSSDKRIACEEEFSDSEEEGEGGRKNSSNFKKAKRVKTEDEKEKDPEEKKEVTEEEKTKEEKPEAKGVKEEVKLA

Structure (SMILES)	IC50 (A549) [µM]	IC50 (DU-145) [µM]	IC50 (NCI-H446) [µM]	IC50 (HCT-116) [µM]	IC50 (MCF7) [µM]	IC50 (MDA-MB-231) [µM]	IC50 (SW48) [µM]	IC50 (Histone deacetylase 1) [µM]	IC50 (HMEC) [µM]	IC50 (T-24) [µM]
O=C(CCCCCCC(=O)c1cccnc1)NO								0.153		
O=C(CCCCCCCc1ccc2ccccc2c1)NO								0.025		
O=C(CCCCC/C=C/c1ccc2ccccc2c1)NO								0.006		
O=C(CCCCCCC(=O)c1ccc(N2CCN(c3ccccc3)CC2)cc1)NO	5	5.5	1	4	2	0.8	2.5	0.0045	> 20	7

The next lines start with results.

IC50 (A549) [µM]	IC50 (DU-145) [µM]	IC50 (NCI-H446) [µM]	IC50 (HCT-116) [µM]	IC50 (MCF7) [µM]	IC50 (MDA-MB-231) [µM]	IC50 (SW48) [µM]	IC50 (Histone deacetylase 1) [µM]	Structure (SMILES)	IC50 (HMEC) [µM]	IC50 (T-24) [µM]
0.16	0.2	0.08	< 0.05	0.1	0.09	0.1		CC(/C=C/C(=O)NO)=C\[C@@H](C)C(=O)c1ccc(N(C)C)cc1 [TRICHOSTATIN]	1.6	0.15
							0.045	O=C(CCCCCCC(=O)c1ccc(C(F)(F)F)cc1)NO		
